Legend:
[1] = target: Collagenase 3 (Homo sapiens, UniProt P45452); assay: In vitro inhibitory activity against human recombinant matrix metalloprotease-13 (collagenase-3)
[2] = target: T1, Interstitial collagenase (Homo sapiens, UniProt P03956); assay: In vitro inhibitory activity against matrix metalloprotease -1 (collagenase-1)
T1 sequence (P03956 whole entry): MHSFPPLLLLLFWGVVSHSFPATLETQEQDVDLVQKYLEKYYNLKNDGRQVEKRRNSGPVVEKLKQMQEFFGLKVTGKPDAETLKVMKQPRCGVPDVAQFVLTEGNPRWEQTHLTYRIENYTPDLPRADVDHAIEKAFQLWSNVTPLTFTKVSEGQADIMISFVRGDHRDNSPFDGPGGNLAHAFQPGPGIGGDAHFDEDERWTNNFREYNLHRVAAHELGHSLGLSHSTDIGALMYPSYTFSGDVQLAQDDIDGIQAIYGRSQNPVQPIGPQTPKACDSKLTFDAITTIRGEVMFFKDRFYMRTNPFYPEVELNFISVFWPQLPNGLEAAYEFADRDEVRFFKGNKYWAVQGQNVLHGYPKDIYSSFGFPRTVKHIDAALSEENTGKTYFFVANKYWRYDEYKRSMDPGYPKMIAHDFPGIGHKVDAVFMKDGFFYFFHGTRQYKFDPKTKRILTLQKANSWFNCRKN

[3] = target: T2, Matrilysin (Homo sapiens, UniProt P09237); assay: In vitro inhibitory activity against matrix metalloprotease-7 (matrilysin, MMP-7)
T2 sequence (P09237 whole entry): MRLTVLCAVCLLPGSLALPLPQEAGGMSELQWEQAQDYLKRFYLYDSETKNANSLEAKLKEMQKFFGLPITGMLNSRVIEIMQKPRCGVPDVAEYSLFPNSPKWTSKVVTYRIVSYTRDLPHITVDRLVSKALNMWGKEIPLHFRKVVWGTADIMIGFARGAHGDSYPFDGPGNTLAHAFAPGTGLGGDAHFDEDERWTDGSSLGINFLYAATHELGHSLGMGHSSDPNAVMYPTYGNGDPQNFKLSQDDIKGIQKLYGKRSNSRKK
How it was run: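 Human recombinant truncated enzymes, final MMP-1 8 nM, MMP-3 16 nM, MMP-7 2 nM. Quenched-fluorescence assay with Mca-Pro-Leu-Gly-Leu-Dpa-Ala-Arg-NH₂ (4 µM) in 50 mM Tris pH 7.5, 0.2 M NaCl, 5 mM CaCl₂, 0.02% Brij-35 at 25 °C. Fluorescence (ex 328/em 393 nm) read kinetically for 30 min.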

[4] = target: Stromelysin-1 (Homo sapiens, UniProt P08254); assay: In vitro inhibitory activity against matrix metalloprotease -3 (stromelysin)
Sequence of Stromelysin-1 (P08254 whole entry): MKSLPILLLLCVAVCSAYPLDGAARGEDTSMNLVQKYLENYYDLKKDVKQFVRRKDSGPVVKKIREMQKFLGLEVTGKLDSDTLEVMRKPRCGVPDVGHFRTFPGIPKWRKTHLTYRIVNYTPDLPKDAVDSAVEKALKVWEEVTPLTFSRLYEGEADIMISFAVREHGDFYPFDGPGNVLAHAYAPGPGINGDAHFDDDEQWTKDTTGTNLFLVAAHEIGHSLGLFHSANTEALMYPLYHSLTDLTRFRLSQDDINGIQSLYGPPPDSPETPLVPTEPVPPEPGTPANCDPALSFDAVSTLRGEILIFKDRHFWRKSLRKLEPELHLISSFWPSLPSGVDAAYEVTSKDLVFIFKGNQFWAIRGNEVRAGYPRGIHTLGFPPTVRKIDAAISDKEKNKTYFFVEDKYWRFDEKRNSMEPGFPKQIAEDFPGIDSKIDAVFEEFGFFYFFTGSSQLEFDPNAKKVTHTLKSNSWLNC

[5] = target: 72 kDa type IV collagenase (Homo sapiens, UniProt P08253); assay: In vitro inhibitory activity against matrix metalloprotease -2 (gelatinase-A)
Sequence of 72 kDa type IV collagenase (P08253 whole entry): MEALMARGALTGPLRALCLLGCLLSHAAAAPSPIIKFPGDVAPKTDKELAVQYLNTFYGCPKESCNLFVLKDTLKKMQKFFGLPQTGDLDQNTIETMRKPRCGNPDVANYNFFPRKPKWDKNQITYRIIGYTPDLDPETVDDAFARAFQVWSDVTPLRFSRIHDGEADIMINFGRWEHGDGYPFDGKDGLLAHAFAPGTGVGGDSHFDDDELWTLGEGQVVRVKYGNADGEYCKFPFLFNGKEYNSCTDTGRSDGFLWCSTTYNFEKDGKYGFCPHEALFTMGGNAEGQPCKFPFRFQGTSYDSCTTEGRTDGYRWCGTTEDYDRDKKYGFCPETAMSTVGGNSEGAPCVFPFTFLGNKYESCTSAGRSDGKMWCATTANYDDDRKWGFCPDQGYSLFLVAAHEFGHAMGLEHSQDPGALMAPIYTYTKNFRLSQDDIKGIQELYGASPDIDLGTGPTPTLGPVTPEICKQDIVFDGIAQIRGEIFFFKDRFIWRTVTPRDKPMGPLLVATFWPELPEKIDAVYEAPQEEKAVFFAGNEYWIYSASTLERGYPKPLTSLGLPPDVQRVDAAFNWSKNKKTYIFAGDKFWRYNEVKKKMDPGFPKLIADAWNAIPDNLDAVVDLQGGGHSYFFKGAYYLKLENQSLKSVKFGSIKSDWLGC

Row | Compound | IC50 [1] [nM] | IC50 [2] [nM] | IC50 [3] [nM] | IC50 [4] [nM] | IC50 [5] [nM]
1 | O=C(NO)[C@H]1C[C@H](N2CCCC2)CN1S(=O)(=O)c1ccc(Oc2ccc(F)cc2)cc1 | < 0.4 | 20 | 850 | 4 | –
2 | CCCCOc1ccc(S(=O)(=O)N2C[C@@H](N3CCCS3(=O)=O)C[C@@H]2C(=O)NO)cc1 | < 0.4 | 230 | 680 | 13 | –
3 | CCCCCc1ccc(S(=O)(=O)N2C[C@@H](N3CCOCC3)C[C@@H]2C(=O)NO)cc1 | 0.7 | – | 7400 | 12 | –
4 | CCCCOc1ccc(S(=O)(=O)N2C[C@@H](N3C(=O)CN(CCC)C3=O)C[C@@H]2C(=O)NO)cc1 | 0.3 | 570 | 1200 | 10 | 0.4
5 | CCCN1CC(=O)N([C@H]2C[C@H](C(=O)NO)N(S(=O)(=O)c3ccc(OCCOC)cc3)C2)C1=O | 2 | 2500 | 11000 | 30 | 2
6 | CC(C)COc1ccc(S(=O)(=O)N2C[C@@H](N3C(=O)CN(C)C3=O)C[C@@H]2C(=O)NO)cc1 | 2.8 | 300 | 2300 | 3 | –
7 | CS(=O)(=O)N[C@H]1C[C@H](C(=O)NO)N(S(=O)(=O)c2ccc(Oc3ccncc3)cc2)C1 | 0.8 | 450 | > 10000 | 22 | –
8 | CN1CC(=O)N([C@H]2C[C@H](C(=O)NO)N(S(=O)(=O)c3ccc(Oc4ccncc4)cc3)C2)C1=O | 0.7 | 600 | 7400 | 11 | –
9 | O=C(NO)[C@H]1C[C@H](N2CCCCC2)CN1S(=O)(=O)c1ccc(Oc2ccccc2)cc1 | < 0.4 | 17 | 610 | 8 | –
10 | CN1CC(=O)N([C@H]2C[C@H](C(=O)NO)N(S(=O)(=O)c3ccc(Oc4ccccc4)cc3)C2)C1=O | < 0.4 | 21 | 310 | 6 | –
11 | CCOc1ccc(S(=O)(=O)N2C[C@@H](N3C(=O)CN(C)C3=O)C[C@@H]2C(=O)NO)cc1 | 4 | 580 | 7500 | 33 | –
12 | COc1ccc(S(=O)(=O)N2C[C@@H](NC(=O)[C@H](Cc3ccccc3)OCc3ccccc3)C[C@@H]2C(=O)NO)cc1 | 2 | 240 | – | 10 | 0.2
13 | CCCOc1ccc(S(=O)(=O)N2C[C@@H](N3C(=O)CN(C)C3=O)C[C@@H]2C(=O)NO)cc1 | 0.3 | 260 | 2600 | 9 | –
14 | CCCCCc1ccc(S(=O)(=O)N2C[C@@H](N3CCCCC3)C[C@@H]2C(=O)NO)cc1 | 0.9 | 2000 | 9800 | 12 | –
15 | C=CCN1CC(=O)N([C@H]2C[C@H](C(=O)NO)N(S(=O)(=O)c3ccc(OCCOC)cc3)C2)C1=O | 2 | 2900 | 11000 | 46 | 2
16 | COc1ccc(S(=O)(=O)N2C[C@@H](N3C(=O)CN(C)C3=O)C[C@@H]2C(=O)NO)cc1 | 0.5 | 200 | 1800 | 8 | –
17 | O=C(NO)[C@H]1C[C@H](N2CCOCC2)CN1S(=O)(=O)c1ccc(Oc2ccccc2)cc1 | < 0.4 | 19 | 710 | 7 | –
18 | O=C(NO)[C@H]1C[C@H](N2CCCC2)CN1S(=O)(=O)c1ccc(Oc2ccccc2)cc1 | < 0.4 | 19 | 790 | 5 | –

Results, then the compound that gave them:

Row | IC50 [1] [nM] | IC50 [2] [nM] | IC50 [3] [nM] | IC50 [4] [nM] | IC50 [5] [nM] | Compound
19 | – | 560 | 1400 | 57 | – | COc1ccc(S(=O)(=O)N2C[C@@H](NCCc3ccccc3)C[C@@H]2C(=O)NO)cc1
20 | 1 | – | 7400 | 48 | 6 | COc1ccc(S(=O)(=O)N2C[C@@H](N3CCCCC3)C[C@@H]2C(=O)NO)cc1
21 | 2 | 260 | 2700 | 42 | 2 | COc1ccc(S(=O)(=O)N2C[C@@H](NS(C)(=O)=O)C[C@@H]2C(=O)NO)cc1
22 | – | 220 | – | 14 | 6 | COc1ccc(S(=O)(=O)N2C[C@@H](N3CCOCC3)C[C@@H]2C(=O)NO)cc1
23 | – | > 1000 | – | 400 | – | COc1ccc(S(=O)(=O)N2C[C@@H](NC(=O)c3ccc(-c4ccccc4)cc3)C[C@@H]2C(=O)NO)cc1
24 | 1 | 310 | 8700 | 8 | < 1 | CCCOc1ccc(S(=O)(=O)N2C[C@@H](N3CCCC3)C[C@@H]2C(=O)NO)cc1
25 | 1 | 140 | 3500 | 8 | – | CCCOc1ccc(S(=O)(=O)N2C[C@@H](NC(=O)[C@H](C)O)C[C@@H]2C(=O)NO)cc1
26 | 0.8 | 33 | 920 | 10 | 0.8 | CCCN([C@H]1C[C@H](C(=O)NO)N(S(=O)(=O)c2ccc(OC)cc2)C1)S(C)(=O)=O
27 | 0.9 | 440 | 2400 | 10 | – | CCCCOc1ccc(S(=O)(=O)N2C[C@@H](NC(=O)[C@@H](O)CC(C)C)C[C@@H]2C(=O)NO)cc1
28 | 1 | 87 | 8500 | 2 | 0.7 | CCCN(C(=O)[C@H](C)O)[C@H]1C[C@H](C(=O)NO)N(S(=O)(=O)c2ccc(OC)cc2)C1
29 | 5 | 250 | 4300 | 23 | 6 | COc1ccc(S(=O)(=O)N2C[C@@H](N)C[C@@H]2C(=O)NO)cc1
30 | 3 | 500 | > 10000 | 30 | – | CCCOc1ccc(S(=O)(=O)N2C[C@@H](NC(=O)COC)C[C@@H]2C(=O)NO)cc1
31 | < 0.4 | 100 | 840 | 8 | – | CCCOc1ccc(S(=O)(=O)N2C[C@@H](N3CCCS3(=O)=O)C[C@@H]2C(=O)NO)cc1
32 | – | 140 | – | 7 | 0.3 | COc1ccc(S(=O)(=O)N2C[C@@H](NC(=O)[C@H](C)OCc3ccccc3)C[C@@H]2C(=O)NO)cc1
33 | 0.7 | 1200 | 4900 | 14 | – | CCCCOc1ccc(S(=O)(=O)N2C[C@@H](NC(=O)COC)C[C@@H]2C(=O)NO)cc1
34 | 0.5 | 19 | 520 | 6 | – | COc1ccc(S(=O)(=O)N2C[C@@H](N(C)S(C)(=O)=O)C[C@@H]2C(=O)NO)cc1
35 | 17 | 270 | – | 10 | 2.2 | COc1ccc(S(=O)(=O)N2C[C@@H](N(Cc3cccnc3)C(=O)C(C)C)C[C@@H]2C(=O)NO)cc1
36 | 0.8 | 270 | 1700 | 8 | – | CCCCOc1ccc(S(=O)(=O)N2C[C@@H](NC(=O)[C@@H](O)C(C)C)C[C@@H]2C(=O)NO)cc1
37 | 0.4 | 42 | 1400 | 13 | – | COc1ccc(S(=O)(=O)N2C[C@@H](N3CCCS3(=O)=O)C[C@@H]2C(=O)NO)cc1
38 | 1 | 300 | 7100 | 23 | – | COc1ccc(S(=O)(=O)N2C[C@@H](N3CCS(=O)(=O)CC3)C[C@@H]2C(=O)NO)cc1
39 | 0.9 | 1200 | 4200 | 10 | – | CCCCOc1ccc(S(=O)(=O)N2C[C@@H](NC(=O)[C@H](C)O)C[C@@H]2C(=O)NO)cc1
40 | – | 380 | – | 8 | – | CCCCOc1ccc(S(=O)(=O)N2C[C@@H](N)C[C@@H]2C(=O)NO)cc1
41 | 27 | 3100 | – | 300 | – | CNC(=O)N[C@H]1C[C@H](C(=O)NO)N(S(=O)(=O)c2ccc(OC)cc2)C1
42 | 0.4 | 210 | 620 | 9 | – | CCCOc1ccc(S(=O)(=O)N2C[C@@H](N3CCCCC3)C[C@@H]2C(=O)NO)cc1
43 | 0.7 | 1300 | 3900 | – | 0.8 | CCCCOc1ccc(S(=O)(=O)N2C[C@@H](NS(C)(=O)=O)C[C@@H]2C(=O)NO)cc1
44 | – | 700 | – | 6 | – | CCCCOc1ccc(S(=O)(=O)N2C[C@@H](NS(=O)(=O)c3cn(C)cn3)C[C@@H]2C(=O)NO)cc1
45 | 5 | – | 2200 | 87 | – | CCCN[C@H]1C[C@H](C(=O)NO)N(S(=O)(=O)c2ccc(OC)cc2)C1
